The values below come from ChEMBL document CHEMBL2321806 (J Med Chem, 2013).

Assay [1] addresses T1, Insulin-degrading enzyme (Homo sapiens, UniProt P14735). Description: Inhibition of human recombinant IDE-mediated FRET1 degradation. The following applies: read-out: Ki(app).
Assay [2] addresses Neprilysin (Homo sapiens) (UniProt P08473). Description: Inhibition of NEP (unknown origin)-mediated omniMMP degradation up to 10 uM. In a few lines: (§1)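 Each protease (NEP, ECE1, ACE, MMP-2, MMP-7) was tested against the shared fluorogenic peptide substrate OmniMMP, with inhibitor concentrations up to 10 μM. IC50 values were taken from the dose-response data.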
The target of assay [3] is T2, Matrilysin (Homo sapiens) (UniProt P09237).
T2 sequence (whole entry): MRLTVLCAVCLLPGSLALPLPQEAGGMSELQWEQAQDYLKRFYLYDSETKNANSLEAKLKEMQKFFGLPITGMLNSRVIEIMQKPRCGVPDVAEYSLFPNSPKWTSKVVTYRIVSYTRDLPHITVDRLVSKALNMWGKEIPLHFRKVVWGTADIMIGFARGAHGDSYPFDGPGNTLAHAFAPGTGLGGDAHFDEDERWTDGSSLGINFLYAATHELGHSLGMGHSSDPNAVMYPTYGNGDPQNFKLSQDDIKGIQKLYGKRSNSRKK
Nature of the assay: Inhibition of MMP7 (unknown origin)-mediated omniMMP degradation up to 10 uM. In a few lines: as §1

In assay [4] the target is 72 kDa type IV collagenase (Homo sapiens) (UniProt P08253). Description: Inhibition of MMP2 (unknown origin)-mediated omniMMP degradation up to 10 uM. The method, boiled down: as §1
72 kDa type IV collagenase (Homo sapiens), sequence (P08253 110-660 limits assumed): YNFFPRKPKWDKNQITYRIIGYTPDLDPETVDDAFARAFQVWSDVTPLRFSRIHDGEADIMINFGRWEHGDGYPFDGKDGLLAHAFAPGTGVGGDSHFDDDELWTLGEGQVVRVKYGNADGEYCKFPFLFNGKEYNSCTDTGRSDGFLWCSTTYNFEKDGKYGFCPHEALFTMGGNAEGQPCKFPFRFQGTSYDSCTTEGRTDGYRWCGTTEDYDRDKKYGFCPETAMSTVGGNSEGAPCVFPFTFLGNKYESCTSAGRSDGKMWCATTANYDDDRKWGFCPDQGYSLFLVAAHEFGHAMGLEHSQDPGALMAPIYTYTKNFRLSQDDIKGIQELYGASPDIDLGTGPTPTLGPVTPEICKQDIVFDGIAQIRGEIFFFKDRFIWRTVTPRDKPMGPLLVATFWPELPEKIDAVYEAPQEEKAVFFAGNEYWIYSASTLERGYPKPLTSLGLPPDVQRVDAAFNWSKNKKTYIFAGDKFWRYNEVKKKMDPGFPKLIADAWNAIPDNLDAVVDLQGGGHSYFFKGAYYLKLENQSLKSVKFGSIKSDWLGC
The target in assay [5] is Angiotensin-converting enzyme (Homo sapiens) (UniProt P12821). Nature of the assay: Inhibition of ACE (unknown origin)-mediated omniMMP degradation up to 10 uM. In a few lines: as §1
Angiotensin-converting enzyme (Homo sapiens), sequence (P12821 whole entry): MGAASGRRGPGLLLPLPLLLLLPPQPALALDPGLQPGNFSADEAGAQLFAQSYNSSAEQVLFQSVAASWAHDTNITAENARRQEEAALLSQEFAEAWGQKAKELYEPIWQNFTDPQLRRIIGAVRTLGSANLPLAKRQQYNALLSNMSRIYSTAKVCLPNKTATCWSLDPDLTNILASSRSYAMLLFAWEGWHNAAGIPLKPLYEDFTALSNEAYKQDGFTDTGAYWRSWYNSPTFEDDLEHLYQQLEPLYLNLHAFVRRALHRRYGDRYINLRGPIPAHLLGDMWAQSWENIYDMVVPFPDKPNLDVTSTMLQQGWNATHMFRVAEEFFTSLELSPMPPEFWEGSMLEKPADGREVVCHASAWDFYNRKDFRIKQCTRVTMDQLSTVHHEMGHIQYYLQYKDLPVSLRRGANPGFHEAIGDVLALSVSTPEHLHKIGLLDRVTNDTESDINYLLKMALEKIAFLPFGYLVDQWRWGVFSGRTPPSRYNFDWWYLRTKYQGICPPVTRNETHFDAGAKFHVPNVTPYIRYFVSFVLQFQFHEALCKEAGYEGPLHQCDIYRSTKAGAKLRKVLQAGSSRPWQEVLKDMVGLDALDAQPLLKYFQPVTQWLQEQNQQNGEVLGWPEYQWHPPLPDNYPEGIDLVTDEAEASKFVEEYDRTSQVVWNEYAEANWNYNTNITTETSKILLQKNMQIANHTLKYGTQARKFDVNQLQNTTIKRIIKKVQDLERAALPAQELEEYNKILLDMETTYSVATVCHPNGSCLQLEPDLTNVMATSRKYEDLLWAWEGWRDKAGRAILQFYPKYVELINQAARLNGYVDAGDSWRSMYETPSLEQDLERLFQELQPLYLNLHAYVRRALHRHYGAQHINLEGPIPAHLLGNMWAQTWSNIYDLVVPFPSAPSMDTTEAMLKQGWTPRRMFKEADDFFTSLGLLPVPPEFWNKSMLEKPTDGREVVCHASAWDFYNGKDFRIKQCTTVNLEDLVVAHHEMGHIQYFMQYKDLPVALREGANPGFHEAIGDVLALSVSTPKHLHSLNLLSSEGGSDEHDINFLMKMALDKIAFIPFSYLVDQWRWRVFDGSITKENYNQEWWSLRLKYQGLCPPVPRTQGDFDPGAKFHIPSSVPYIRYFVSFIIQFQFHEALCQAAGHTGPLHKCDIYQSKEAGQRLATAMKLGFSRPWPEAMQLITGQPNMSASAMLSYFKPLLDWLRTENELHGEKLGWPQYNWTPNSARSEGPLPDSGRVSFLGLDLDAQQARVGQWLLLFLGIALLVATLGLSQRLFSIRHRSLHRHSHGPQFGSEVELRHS
The target in assay [6] is T3, Endothelin-converting enzyme 1 (Homo sapiens) (UniProt P42892).
T3 sequence (whole entry): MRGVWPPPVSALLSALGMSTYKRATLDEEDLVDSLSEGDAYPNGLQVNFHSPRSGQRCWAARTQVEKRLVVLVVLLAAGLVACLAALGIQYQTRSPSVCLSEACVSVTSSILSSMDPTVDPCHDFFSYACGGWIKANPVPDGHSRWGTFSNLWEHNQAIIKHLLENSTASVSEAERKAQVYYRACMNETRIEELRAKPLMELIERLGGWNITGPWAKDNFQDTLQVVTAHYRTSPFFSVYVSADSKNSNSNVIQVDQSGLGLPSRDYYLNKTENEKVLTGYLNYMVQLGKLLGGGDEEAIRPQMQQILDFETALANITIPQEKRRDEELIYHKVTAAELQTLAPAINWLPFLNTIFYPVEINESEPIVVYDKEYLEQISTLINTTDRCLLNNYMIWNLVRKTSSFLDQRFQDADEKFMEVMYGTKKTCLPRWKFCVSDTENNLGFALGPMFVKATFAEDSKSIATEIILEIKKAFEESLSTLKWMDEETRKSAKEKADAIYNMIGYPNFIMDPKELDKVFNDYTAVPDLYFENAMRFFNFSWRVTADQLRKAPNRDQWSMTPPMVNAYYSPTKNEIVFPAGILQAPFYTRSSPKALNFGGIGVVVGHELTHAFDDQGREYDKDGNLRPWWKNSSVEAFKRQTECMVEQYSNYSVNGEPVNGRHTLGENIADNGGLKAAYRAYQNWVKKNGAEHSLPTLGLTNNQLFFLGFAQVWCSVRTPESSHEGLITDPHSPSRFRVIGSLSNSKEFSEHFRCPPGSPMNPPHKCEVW
Description: Inhibition of ECE1 (unknown origin)-mediated omniMMP degradation up to 10 uM. The method, boiled down: as §1

Assay [7] addresses T1, Insulin-degrading enzyme. Nature of the assay: Inhibition of human recombinant IDE-mediated fluorescein-Abeta-(1-40)-Lys-biotin degradation. The following applies: read-out: Ki(app). The method, boiled down: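 Aβ (200 nM) degradation by recombinant human IDE at 22 °C in HEPES pH 7.4 buffer with 100 mM NaCl, 10 mM MgCl₂, 0.05% BSA.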
In assay [8] the target is T1, Insulin-degrading enzyme. Description: Inhibition of human recombinant IDE-mediated insulin degradation. The settings on record: read-out: Ki(app). In a few lines: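 Insulin (2 nM) breakdown by recombinant human IDE in 50 mM HEPES pH 7.4, 100 mM NaCl, 10 mM MgCl₂, 0.05% BSA at 22 °C.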
The target in assay [9] is T4, Matrilysin (Homo sapiens, UniProt P09237).
T4 sequence (P09237 whole entry): T2 sequence (whole entry)
Nature of the assay: (§2) Inhibition of MMP7 (unknown origin)-mediated omniMMP degradation. In a few lines:
as §1

Assay [10] concerns the target T2, Matrilysin (Homo sapiens). The description is as §2. In a few lines: as §1
Assay [11] addresses T1, Insulin-degrading enzyme. Description: Selectivity ratio of apparent Ki for human recombinant IDE-mediated insulin degradation to apparent Ki for human recombinant IDE-mediated FRET1 degradation.

Active and inactive are the calls of the source. The rule behind the calls is not given here.

By IC50 is commonly meant the concentration needed to halve the response being measured. The low end stands for inhibition by little substance, the high end for a need for much substance.

T1 sequence (P14735 whole entry): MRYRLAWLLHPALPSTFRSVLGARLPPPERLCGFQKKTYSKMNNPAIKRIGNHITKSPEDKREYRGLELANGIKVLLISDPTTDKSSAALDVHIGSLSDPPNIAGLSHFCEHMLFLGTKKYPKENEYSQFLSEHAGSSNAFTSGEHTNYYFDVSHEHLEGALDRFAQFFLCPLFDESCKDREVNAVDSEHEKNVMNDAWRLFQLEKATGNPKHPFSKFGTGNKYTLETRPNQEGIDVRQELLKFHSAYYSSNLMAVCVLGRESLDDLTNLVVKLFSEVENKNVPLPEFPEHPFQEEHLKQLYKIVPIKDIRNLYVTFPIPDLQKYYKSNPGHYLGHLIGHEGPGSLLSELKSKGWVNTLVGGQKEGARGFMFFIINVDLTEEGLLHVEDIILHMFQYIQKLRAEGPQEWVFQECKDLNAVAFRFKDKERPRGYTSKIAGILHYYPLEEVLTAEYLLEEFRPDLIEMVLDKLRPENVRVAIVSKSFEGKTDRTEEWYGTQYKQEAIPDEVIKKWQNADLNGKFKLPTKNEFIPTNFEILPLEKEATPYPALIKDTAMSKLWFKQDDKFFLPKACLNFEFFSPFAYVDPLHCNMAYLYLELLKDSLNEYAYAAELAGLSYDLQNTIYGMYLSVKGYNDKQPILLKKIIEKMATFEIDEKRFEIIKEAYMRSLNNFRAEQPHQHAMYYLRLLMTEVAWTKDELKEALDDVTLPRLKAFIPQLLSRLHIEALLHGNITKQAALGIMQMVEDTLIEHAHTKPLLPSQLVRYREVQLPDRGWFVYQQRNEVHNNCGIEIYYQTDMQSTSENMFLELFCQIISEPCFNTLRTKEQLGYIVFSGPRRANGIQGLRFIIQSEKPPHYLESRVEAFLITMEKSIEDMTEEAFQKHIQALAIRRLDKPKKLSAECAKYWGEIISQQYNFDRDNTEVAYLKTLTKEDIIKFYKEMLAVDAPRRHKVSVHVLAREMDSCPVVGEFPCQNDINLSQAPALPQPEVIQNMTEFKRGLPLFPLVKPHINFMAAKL
Neprilysin (Homo sapiens), sequence (P08473 whole entry): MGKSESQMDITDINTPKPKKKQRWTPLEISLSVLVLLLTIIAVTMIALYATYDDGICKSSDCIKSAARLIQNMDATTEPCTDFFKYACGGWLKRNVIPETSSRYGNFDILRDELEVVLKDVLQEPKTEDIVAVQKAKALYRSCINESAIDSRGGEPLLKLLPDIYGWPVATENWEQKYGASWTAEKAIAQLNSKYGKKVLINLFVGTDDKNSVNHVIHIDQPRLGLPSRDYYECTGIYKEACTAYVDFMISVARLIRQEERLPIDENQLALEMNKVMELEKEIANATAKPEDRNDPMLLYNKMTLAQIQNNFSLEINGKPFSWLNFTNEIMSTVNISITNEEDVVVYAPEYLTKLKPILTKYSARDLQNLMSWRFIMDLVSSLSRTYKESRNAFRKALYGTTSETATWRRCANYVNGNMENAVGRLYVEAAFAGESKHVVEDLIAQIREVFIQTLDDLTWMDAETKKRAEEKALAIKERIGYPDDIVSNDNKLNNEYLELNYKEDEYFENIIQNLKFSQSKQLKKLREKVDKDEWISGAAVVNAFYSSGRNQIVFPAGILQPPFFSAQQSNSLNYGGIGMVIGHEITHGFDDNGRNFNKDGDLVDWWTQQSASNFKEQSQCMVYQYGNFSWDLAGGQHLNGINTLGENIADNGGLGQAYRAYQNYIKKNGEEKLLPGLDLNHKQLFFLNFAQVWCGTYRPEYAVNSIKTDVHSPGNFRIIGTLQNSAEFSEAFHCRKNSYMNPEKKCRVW

With `C=CCOC(=O)[C@H](CCCNC(=N)N)NC(=O)[C@H](CC(=O)NO)Cc1ccc2ccccc2c1`, the Ki in [1] was 5280 nM.
For the molecule `N=C(N)NCCCC[C@H](NC(=O)[C@@H](CC(=O)NO)Cc1ccc2ccccc2c1)C(N)=O`, the Ki in assay [1] was above 33000 nM.
On the same count and under the same terms, the figure for `N=C(N)NCCC[C@H](NC(=O)[C@H](CC(=O)NO)Cc1ccc2ccccc2c1)C(=O)N[C@@H](Cc1c[nH]c2ccccc12)C(=O)N[C@@H](CCC(=O)O)C(N)=O` is 73.3 nM.
As for `N=C(N)NCCC[C@H](NC(=O)[C@H](Cc1ccc2ccccc2c1)[C@@H](O)C(=O)NO)C(=O)N[C@@H](Cc1c[nH]c2ccccc12)C(=O)N[C@@H](CCC(=O)O)C(N)=O`, the inhibition result in assay [2], in assay [3], in [4], in assay [5] and in assay [6] was “inactive” each time.
On to `C=CCOC(=O)[C@H](CCCN=C(N)N)NC(=O)[C@@H](CC(=O)NO)Cc1ccc2ccccc2c1`, for which the Ki in assay [1] came to 87 nM; in [7], 107 nM; in assay [8] it was 1280 nM.
As to `NC(=O)[C@H](CCCN=C(N)N)NC(=O)[C@@H](CC(=O)NO)Cc1ccc2ccccc2c1`, the Ki in assay [1] was 1150 nM.
For the molecule `CC(=O)N[C@@H](CCC(=O)O)C(=O)N[C@@H](Cc1c[nH]c2ccccc12)C(=O)N[C@@H](CCCN=C(N)N)C(=O)[C@H](CC(=O)NO)Cc1ccc2ccccc2c1`, in [1], the Ki came out at 78 nM.
The same measure, in the same setting: the figure for `NC(=O)[C@H](CCCN=C(N)N)NC(=O)[C@H](Cc1ccc2ccccc2c1)[C@H](O)C(=O)NO` is 7750 nM.
Regarding `N=C(N)NCCC[C@@H](NC(=O)[C@@H](Cc1ccc(O)cc1)NC(=O)[C@H](N)CCC(=O)O)C(=O)N[C@H](Cc1ccc2ccccc2c1)C(=O)NO`, the figures for the Ki in assay [1], in assay [7] and in assay [8] were 85.1 nM, 365 nM and 833 nM, respectively.
Molecule `NC(=O)[C@H](CCC(=O)O)NC(=O)[C@H](Cc1c[nH]c2ccccc12)NC(=O)[C@H](CCCN=C(N)N)NC(=O)[C@H](Cc1ccc2ccccc2c1)[C@H](O)C(=O)NO` showed an IC50 in assay [9] of 1150 nM. In addition, the Ki is 25.9 nM in [1], 70.3 nM in assay [7] and 275 nM in assay [8].
With `CC[C@@H](C)[C@H]1NC(=O)[C@@H](Cc2ccccc2)NC(=O)[C@@H](Cc2cnc[nH]2)NC(=O)[C@@H](CC(=O)O)NC(=O)CC[C@H](C(=O)N[C@H](Cc2c[nH]c3ccccc23)C(=O)N[C@H](CCCN=C(N)N)C(=O)N[C@H](Cc2ccc3ccccc3c2)C(=O)NO)NC(=O)[C@@H](CCCN=C(N)N)NC1=O`, the Ki in [1] was found to be 23.1 nM; in [7], 246 nM; in [8], 171 nM.
As to `N=C(N)NCCCC[C@H](NC(=O)[C@H](CC(=O)NO)Cc1ccc2ccccc2c1)C(N)=O`, the Ki in assay [1] is above 33000 nM.
In the case of `CC(=O)N[C@@H](CCC(=O)NCCNc1cccc2c(S(=O)(=O)O)cccc12)C(=O)N[C@H](Cc1ccc(O)cc1)C(=O)N(C(=O)c1ccccc1)[C@H](Cc1ccccc1)C(=O)N[C@H](Cc1ccc2ccccc2c1)C(=O)NO`, the Ki is 43.7 nM in assay [1], 1.4 nM in assay [7] and 410 nM in [8].
As to `NC(=O)[C@H](CCC(=O)O)NC(=O)[C@H](Cc1c[nH]c2ccccc12)NC(=O)[C@H](CCCN=C(N)N)NC(=O)[C@H](Cc1ccc2ccccc2c1)[C@@H](O)C(=O)NO`, the Ki in assay [1] was 103 nM; in assay [7], 927 nM; in assay [8], 1890 nM.
On to `N=C(N)NCCC[C@H](NC(=O)[C@@H](CC(=O)NO)Cc1ccc2ccccc2c1)C(=O)N[C@@H](Cc1c[nH]c2ccccc12)C(=O)N[C@@H](CCC(=O)O)C(N)=O`, for which the inhibition entry in [10] was “Active”. The Ki in [1] is 2.96 nM; in assay [7] it was 21.7 nM; in assay [8], 37.9 nM.
For the molecule `N=C(N)NCCC[C@@H](NC(=O)[C@@H](Cc1c[nH]c2ccccc12)NC(=O)[C@H](N)CCC(=O)O)C(=O)N[C@H](Cc1ccc2ccccc2c1)C(=O)NO`, the Ratio Ki(app) in [11] is above 60.
Take `NC(=O)[C@H](CCCN=C(N)N)NC(=O)[C@H](Cc1ccc2ccccc2c1)[C@@H](O)C(=O)NO`: the Ki in [1] came to 7020 nM.
Same read-out and setting: the figure for `N=C(N)NCCCC[C@H](NC(=O)[C@H](Cc1ccc2ccccc2c1)[C@H](O)C(=O)NO)C(N)=O` is above 33000 nM; for `NC(=O)[C@H](CCCN=C(N)N)NC(=O)[C@H](CC(=O)NO)Cc1ccc2ccccc2c1` it is above 33000 nM.
In the case of `NC(N)=NCCC[C@@H](NC(=O)[C@@H](Cc1c[nH]c2ccccc12)NC(=O)[C@H](N)CCC(=O)O)C(=O)N[C@H](Cc1ccc2ccccc2c1)C(=O)NO`, the Ki in assay [1] was determined as 49.8 nM; in assay [7], 228 nM; in [8], 3260 nM.
